Data published in ChEMBL document CHEMBL1649401, “Synthesis and biophysical evaluation of arylhydrazono-1H-2-indolinones as β-amyloid aggregation inhibitors” (Eur J Med Chem, 2011).
Calls of active or inactive are those of the source. No cut-off for these calls is given here.

Assays:
[1] = Inhibition of amyloid beta (1 to 40) aggregation after 2 hrs by thioflavin T based fluorometric assay
[2] = Inhibition of amyloid beta (1 to 40) aggregation assessed as delay in formation of fibrils at 5 uM after 12 hrs by dynamic light-scattering analysis
Outline: (§1)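 Dynamic light scattering at a 173° backscatter angle with a 633 nm laser, cell held at 37 °C. z-averaged hydrodynamic diameter obtained by second-order cumulant analysis and the Stokes–Einstein equation.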

[3] = Inhibition of amyloid beta (1 to 40) aggregation assessed as loss of beta-sheet structure up to 100 uM after up to 8 days by CD spectroscopy assay
Outline: (§2)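 Samples as for TEM: 50 μM Aβ1-40, 0.217 M phosphate pH 8.0, 10% ethanol, 37 °C incubation, aliquots removed over time. Spectra 195–250 nm, 0.1 cm cell, room temperature, 0.1 nm steps, 4 nm bandwidth. Buffer/ethanol (± compound) blank subtracted. Absolute 215 nm ellipticity plotted vs incubation time.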

[4] = Inhibition of amyloid beta (1 to 40) aggregation assessed as reduction of exponential phase of thioflavin T fluorescence curve at 5 uM after 3 to 4 days
Outline: (§3)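 Aβ1-40 (50 μM) incubated alone or with compound in 0.217 M phosphate pH 8.0, 10% ethanol, 37 °C. Aliquots taken at time points over several days and analyzed by ThT fluorescence. Values expressed as percentage of the plateau fluorescence of free aggregation.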

[5] = Inhibition of amyloid beta (1 to 40) aggregation assessed as loss of stable random coil arrangement of peptide up to 100 uM after up to 8 days by CD spectroscopy assay; outline: as §2
[6] = Inhibition of amyloid beta (1 to 40) aggregation assessed as effect on extension of beta-sheet content at 5 uM after 2 days by CD spectroscopy assay; outline: as §2
[7] = Solubility of the compound in aqueous buffer; type: physicochemical
[8] = Inhibition of amyloid beta (1 to 40) aggregation assessed as formation of long and curly fibrils at 5 uM after 7 days by transmission electron microscopic analysis
[9] = Inhibition of amyloid beta (1 to 40) aggregation assessed as reduction of exponential phase of thioflavin T fluorescence curve at 25 uM after 3 to 4 days; outline: as §3
[10] = Inhibition of amyloid beta (1 to 40) aggregation assessed as effect on extension of beta-sheet content at 5 uM up to 8 days by CD spectroscopy assay; outline: as §2
[11] = Inhibition of amyloid beta (1 to 40) aggregation assessed as inhibition of extended fibrils formation at 5 uM after 7 days by transmission electron microscopic analysis
[12] = Inhibition of amyloid beta (1 to 40) aggregation assessed as reduction of exponential phase of thioflavin T fluorescence curve at 100 uM after 3 to 4 days; outline: as §3
[13] = Inhibition of amyloid beta (1 to 40) aggregation assessed as reduction of autocorrelation function particles size at 5 uM after 3 days by dynamic light-scattering analysis; outline: as §1
[14] = Inhibition of amyloid beta (1 to 40) aggregation at 100 uM after 2 hrs by thioflavin T based fluorometric assay
Outline: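 Aβ1-40 (HFIP-treated, lyophilized) at 30 μM in PBS (0.01 M, NaCl 0.1 M, pH 7.4) containing 2% HFIP and 10% DMSO. Incubated with inhibitor in triplicate, 2 h at 25 °C. Sample mixed with 25 μM ThT in 0.025 M phosphate pH 6.0, read at ex 440/em 485 nm. % inhibition = 100 − [(Fi − Fb)/F0]×100. Screen at 100 μM.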

Row | Compound | IC50 [1] [µM] | inhibition [14] [%] | also measured
1 | O=C1Nc2cc(O)c(O)cc2/C1=N/Nc1cccc(Cl)c1 | 1.1 |  | inhibition [2]: Active; inhibition [3]: Active; inhibition [4]: Active; inhibition [5]: Active; inhibition [6]: inactive; solubility [7]: soluble; inhibition [8]: Active; inhibition [9]: Active; inhibition [10]: Active; inhibition [11]: Active; inhibition [12]: Active; inhibition [13]: inactive
2 | CC(C)c1ccc(N/N=C2\C(=O)Nc3ccc(O)cc32)cc1 | 21 |  | 
3 | O=C1Nc2ccccc2/C1=N/Nc1cccc([N+](=O)[O-])c1 |  | 29 | 
4 | O=C1Nc2cc(O)c(O)cc2/C1=N/Nc1ccc(O)cc1 | 24 |  | 
5 | O=C1Nc2ccccc2/C1=N/Nc1cccc(F)c1 |  | 52 | 
6 | O=C1Nc2ccccc2/C1=N/Nc1ccccc1Cl |  | 44 | 
7 | COc1ccc2[nH]c(O)c(/N=N/c3ccccc3)c2c1 |  | 52 | 
8 | COc1cc2c(cc1OC)/C(=N/Nc1ccccc1Cl)C(=O)N2 |  | 68 | 
9 | O=C1Nc2ccc(O)cc2/C1=N/Nc1ccccc1 |  | 62 | 
10 | COc1ccc(N/N=C2\C(=O)Nc3cc(OC)c(OC)cc32)cc1 | 22 |  | 
11 | COc1ccc2c(c1)NC(=O)/C2=N\Nc1ccccc1 | 5.8 |  | 
12 | COc1cc2c(cc1OC)/C(=N/Nc1ccccc1)C(=O)N2 |  | 68 | 
13 | O=C1Nc2ccccc2/C1=N/Nc1ccc(OC(F)(F)F)cc1 |  | 57 | 
14 | O=C1Nc2ccc(O)cc2/C1=N/Nc1cccc(Cl)c1 | 18 |  | 
15 | O=C1Nc2ccc([N+](=O)[O-])cc2/C1=N/Nc1ccccc1 |  | 0 | 
16 | COc1cc2c(cc1OC)/C(=N/Nc1cccc(Cl)c1)C(=O)N2 | 17 |  | 
17 | COc1cc2c(cc1OC)/C(=N/Nc1ccc(C(C)C)cc1)C(=O)N2 | 4.4 |  | 
18 | O=C1Nc2cc(O)c(O)cc2/C1=N/Nc1ccccc1 | 4.3 |  | 
19 | O=C1Nc2ccccc2/C1=N/Nc1ccc(O)cc1 | 9.3 |  | 
20 | O=C1Nc2cc(O)c(O)cc2/C1=N/Nc1ccccc1Cl | 11 |  | 
21 | CC(C)c1ccc(N/N=C2\C(=O)Nc3ccccc32)cc1 |  | 64 | 
22 | Oc1[nH]c2ccccc2c1/N=N/c1ccccc1 |  | 61 | 
23 | CC(C)c1ccc(N/N=C2\C(=O)Nc3cc(O)c(O)cc32)cc1 | 1.6 |  | 
24 | O=C1Nc2ccccc2/C1=N/Nc1cccc(Cl)c1 |  | 39 | 
25 | O=C1Nc2cc(O)ccc2/C1=N/Nc1ccccc1 | 22 |  | 
26 | COc1ccc2c(c1)/C(=N/Nc1cccc(OCc3ccccc3)c1)C(=O)N2 |  | 44 | 
27 | O=C1Nc2ccc(O)cc2/C1=N/Nc1ccc(O)cc1 |  | 61 | 
28 | CC(C)c1ccc(N/N=C2\C(=O)Nc3cc(O)ccc32)cc1 | 6 |  | 
29 | COc1ccc2c(c1)/C(=N/Nc1ccc(OCc3ccccc3)cc1)C(=O)N2 |  | 20 | 

The next lines start with results.

Row | IC50 [1] [µM] | inhibition [14] [%] | Compound | also measured
30 | 7.1 |  | COc1ccc2c(c1)NC(=O)/C2=N\Nc1ccc(C(C)C)cc1 | 
31 |  | 63 | O=C1Nc2ccc(Br)cc2/C1=N/Nc1ccc(Cl)cc1 | 
32 | 17 |  | O=C1Nc2cc(O)c(O)cc2/C1=N/Nc1ccc(Cl)cc1 | 
33 |  | 24 | O=C1Nc2ccccc2/C1=N/Nc1ccc(Cl)cc1 | 
34 |  | 12 | O=C1Nc2ccc([N+](=O)[O-])cc2/C1=N/Nc1ccc(Cl)cc1 | 
35 | 13 |  | COc1ccc(N/N=C2\C(=O)Nc3ccccc32)cc1 | 
36 |  | 29 | COc1ccc2c(c1)/C(=N/Nc1ccc(C)cc1)C(=O)N2 | 
37 |  | 28 | O=C1Nc2cc(Cl)c(F)cc2/C1=N/Nc1ccc(Cl)cc1 | 
38 | 15 |  | COc1ccc2c(c1)/C(=N/Nc1ccc(C(C)(C)C)cc1)C(=O)N2 | 
39 |  | 72 | COc1ccc2c(c1)/C(=N/Nc1cccc(Cl)c1)C(=O)N2 | 
40 |  | 56 | COc1ccc2c(c1)/C(=N/Nc1cccc(C(C)(C)C)c1)C(=O)N2 | 
41 |  | 71 | COc1cc2c(cc1OC)/C(=N/Nc1ccc(Cl)cc1)C(=O)N2 | 
42 | 0.4 |  | COc1ccc2c(c1)/C(=N/Nc1ccc(C(C)C)cc1)C(=O)N2 | 
43 | 3.7 |  | COc1ccc(N/N=C2\C(=O)Nc3ccc(OC)cc32)cc1 | 
44 |  | 43 | COc1ccc2c(c1)/C(=N/Nc1ccc(Cl)cc1)C(=O)N2 | 
